The text below walks through data of ChEMBL document CHEMBL1143828, “A new Aspergillus fumigatus resistance mechanism conferring in vitro cross-resistance to azole antifungals involves a combination of cyp51A alterations” (2007).

≈ marks a conversion by molar mass, not a printed value.

What all share (type): functional
In assay [1] the test system is Aspergillus fumigatus. As to the kind of experiment: Antifungal activity against azole-resistant Aspergillus fumigatus V49/09-CM4023 isolate from patient with chronic obstructive pulmonary disease by broth microdilution susceptibility test. Summed up: (§1)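 Broth microdilution per CLSI M38-A with modifications; agents tested: itraconazole, voriconazole, ravuconazole, posaconazole, amphotericin B. Clinical isolates stored as conidia in sterile distilled water, grown at 37°C on potato dextrose agar. Each strain tested at least three times on different days. Quality controls: A. flavus ATCC 204304 and A. fumigatus ATCC 204305.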
(In general: Broth dilution looks for growth in wells or tubes with falling amounts of substance.)

The test system of assay [2] is Aspergillus fumigatus. Briefly: Antifungal activity against azole-resistant Aspergillus fumigatus M03/669-CM2627 isolate from patient by broth microdilution susceptibility test. Summed up:
as §1

For assay [3], the system named is Aspergillus fumigatus. Briefly: Antifungal activity against azole-resistant Aspergillus fumigatus V13/02-CM3271 isolate from patient with X-linked chronic granulomatous disease by broth microdilution susceptibility test. In a few lines:
as §1

Assay [4] has as its system Aspergillus fumigatus. As to the kind of experiment: Antifungal activity against azole-resistant Aspergillus fumigatus V27/28-CM3273 isolate from patient by broth microdilution susceptibility test. In a few lines: as §1
Assay [5] relates to Aspergillus fumigatus. Briefly: Antifungal activity against azole-resistant Aspergillus fumigatus V13/03-CM3272 isolate from patient with X-linked chronic granulomatous disease by broth microdilution susceptibility test. Summed up:
as §1

Assay [6] deals with Aspergillus fumigatus. As to the kind of experiment: Antifungal activity against azole-resistant Aspergillus fumigatus V48/27-CM3936 isolate from patient with acute myeloid leukemia by broth microdilution susceptibility test. In a few lines:
as §1

Assay [7] concerns Aspergillus fumigatus. Briefly: Antifungal activity against azole-resistant Aspergillus fumigatus V34/77-CM3278 isolate from patient with hyper-immunoglobulin E syndrome by broth microdilution susceptibility test. In a few lines:
as §1

The test system of assay [8] is Aspergillus fumigatus. As to the kind of experiment: Antifungal activity against azole-resistant Aspergillus fumigatus V49/77-CM4050 isolate from patient with acute myeloid leukemia by broth microdilution susceptibility test. In a few lines: as §1
The subject of assay [9] is Aspergillus fumigatus. Briefly: Antifungal activity against azole-resistant Aspergillus fumigatus V34/75-CM3276 isolate from patient with hyper-immunoglobulin E syndrome by broth microdilution susceptibility test. Summed up: as §1
Assay [10] has as its system Aspergillus fumigatus. As to the kind of experiment: Antifungal activity against azole-resistant Aspergillus fumigatus V34/78-CM3279 isolate from patient with hyper-immunoglobulin E syndrome by broth microdilution susceptibility test. Summed up:
as §1

Assay [11] deals with Aspergillus fumigatus. As to the kind of experiment: Antifungal activity against azole-resistant Aspergillus fumigatus V41/26-CM3820 isolate from patient with pulmonary fibrosis by broth microdilution susceptibility test. In a few lines: as §1
Assay [12] relates to Aspergillus fumigatus. Briefly: Antifungal activity against azole-resistant Aspergillus fumigatus V34/76-CM3277 isolate from patient with hyper-immunoglobulin E syndrome by broth microdilution susceptibility test. In a few lines:
as §1

Assay [13] has as its system Aspergillus fumigatus. As to the kind of experiment: Antifungal activity against azole-resistant Aspergillus fumigatus V28/78-CM3275 isolate from patient with acute myeloid leukemia by broth microdilution susceptibility test. Summed up: as §1
Assay [14] has as its system Aspergillus fumigatus. As to the kind of experiment: Antifungal activity against azole-resistant Aspergillus fumigatus V45/07-CM3819 isolate from patient with chronic granulomatous disease by broth microdilution susceptibility test. In a few lines:
as §1

A word on the MIC: it is the least concentration at which growth counts as inhibited. Low readings indicate greater potency, high ones weaker potency. For the molecule `C[C@@H](c1ncncc1F)[C@](O)(Cn1cncn1)c1ccc(F)cc1F` [VORICONAZOLE], the minimum inhibitory concentration (MIC) against Aspergillus fumigatus [1] turned out to be 4 µg/mL (≈ 11.5 µM); against Aspergillus fumigatus [2] it was 4 µg/mL (≈ 11.5 µM); in the assay with Aspergillus fumigatus [3] it was 2 µg/mL (≈ 5.73 µM); with Aspergillus fumigatus [4], 4 µg/mL (≈ 11.5 µM); in the assay with Aspergillus fumigatus [5] it was 2 µg/mL (≈ 5.73 µM); in the assay on Aspergillus fumigatus [6], 4 µg/mL (≈ 11.5 µM). In addition, the MIC came out at 2 µg/mL (≈ 5.73 µM) against Aspergillus fumigatus [7]; 4 µg/mL (≈ 11.5 µM) against Aspergillus fumigatus [8]; 4 µg/mL (≈ 11.5 µM) against Aspergillus fumigatus [9]; 2 µg/mL (≈ 5.73 µM) in the assay with Aspergillus fumigatus [10]; 4 µg/mL (≈ 11.5 µM) in the assay with Aspergillus fumigatus [11]; 2 µg/mL (≈ 5.73 µM) against Aspergillus fumigatus [12]. Moreover, the values for the MIC in the assay on Aspergillus fumigatus [13] and against Aspergillus fumigatus [14] were 4 µg/mL (≈ 11.5 µM) and greater than 8 µg/mL, respectively.

Regarding `C[C@@H](c1nc(-c2ccc(C#N)cc2)cs1)[C@](O)(Cn1cncn1)c1ccc(F)cc1F` [RAVUCONAZOLE], the MIC in the assay on Aspergillus fumigatus [1] is 8 µg/mL (≈ 18.3 µM); against Aspergillus fumigatus [2] it was 4 µg/mL (≈ 9.14 µM); with Aspergillus fumigatus [3], greater than 8 µg/mL; with Aspergillus fumigatus [4], 4 µg/mL (≈ 9.14 µM); with Aspergillus fumigatus [5], greater than 8 µg/mL; against Aspergillus fumigatus [6], 8 µg/mL (≈ 18.3 µM). In addition, the MIC against Aspergillus fumigatus [7], in the assay on Aspergillus fumigatus [8], against Aspergillus fumigatus [9], against Aspergillus fumigatus [10], in the assay on Aspergillus fumigatus [11] and against Aspergillus fumigatus [12] was 4 µg/mL (≈ 9.14 µM) each time. Besides, the minimal inhibitory concentration (MIC) in the assay on Aspergillus fumigatus [13] and against Aspergillus fumigatus [14] was 8 µg/mL (≈ 18.3 µM) throughout.

As to `C[C@@H]1[C@H](O)[C@@H](C)/C=C/C=C/C=C/C=C/C=C/C=C/C=C/[C@H](O[C@@H]2O[C@H](C)[C@@H](O)[C@H](N)[C@@H]2O)C[C@@H]2O[C@](O)(C[C@@H](O)C[C@@H](O)[C@H](O)CC[C@@H](O)C[C@@H](O)CC(=O)O[C@H]1C)C[C@H](O)[C@H]2C(=O)O` [AMPHOTERICIN B], the MIC in the assay on Aspergillus fumigatus [1], with Aspergillus fumigatus [2], with Aspergillus fumigatus [3], in the assay with Aspergillus fumigatus [4], against Aspergillus fumigatus [5] and in the assay with Aspergillus fumigatus [6] was 0.25 µg/mL (≈ 0.271 µM) each time. Also, the MIC against Aspergillus fumigatus [7], against Aspergillus fumigatus [8], in the assay on Aspergillus fumigatus [9], in the assay on Aspergillus fumigatus [10], with Aspergillus fumigatus [11] and against Aspergillus fumigatus [12] was 0.25 µg/mL (≈ 0.271 µM) in each case. The MIC against Aspergillus fumigatus [13] and against Aspergillus fumigatus [14] was 0.25 µg/mL (≈ 0.271 µM) each time.

In the case of `CC[C@@H]([C@H](C)O)n1ncn(-c2ccc(N3CCN(c4ccc(OC[C@@H]5CO[C@@](Cn6cncn6)(c6ccc(F)cc6F)C5)cc4)CC3)cc2)c1=O` [POSACONAZOLE], the MIC against Aspergillus fumigatus [1] is 4 µg/mL (≈ 5.71 µM); in the assay with Aspergillus fumigatus [2], 0.5 µg/mL (≈ 0.713 µM); against Aspergillus fumigatus [3], 1 µg/mL (≈ 1.43 µM); in the assay with Aspergillus fumigatus [4], 1 µg/mL (≈ 1.43 µM); in the assay with Aspergillus fumigatus [5] it was 1 µg/mL (≈ 1.43 µM); against Aspergillus fumigatus [6], 4 µg/mL (≈ 5.71 µM). Further, the minimum inhibitory concentration (MIC) against Aspergillus fumigatus [7] came out at 0.5 µg/mL (≈ 0.713 µM); in the assay with Aspergillus fumigatus [8] it was 1 µg/mL (≈ 1.43 µM); in the assay with Aspergillus fumigatus [9] it was 0.5 µg/mL (≈ 0.713 µM); in the assay on Aspergillus fumigatus [10] it was 0.5 µg/mL (≈ 0.713 µM); in the assay on Aspergillus fumigatus [11] it was 0.5 µg/mL (≈ 0.713 µM); against Aspergillus fumigatus [12], 0.5 µg/mL (≈ 0.713 µM). Further, the MIC in the assay on Aspergillus fumigatus [13] was 0.5 µg/mL (≈ 0.713 µM); against Aspergillus fumigatus [14], 1 µg/mL (≈ 1.43 µM).

For the molecule `CCC(C)n1ncn(-c2ccc(N3CCN(c4ccc(OCC5COC(Cn6cncn6)(c6ccc(Cl)cc6Cl)O5)cc4)CC3)cc2)c1=O` (stereo not given) [ITRACONAZOLE], the MIC with Aspergillus fumigatus [1], in the assay with Aspergillus fumigatus [2], against Aspergillus fumigatus [3], with Aspergillus fumigatus [4], against Aspergillus fumigatus [5] and with Aspergillus fumigatus [6] was greater than 8 µg/mL throughout. Also, the minimal inhibitory concentration (MIC) in the assay with Aspergillus fumigatus [7], against Aspergillus fumigatus [8], in the assay on Aspergillus fumigatus [9], against Aspergillus fumigatus [10], in the assay with Aspergillus fumigatus [11] and with Aspergillus fumigatus [12] was greater than 8 µg/mL each time. In addition, the MIC in the assay with Aspergillus fumigatus [13] and in the assay with Aspergillus fumigatus [14] was greater than 8 µg/mL each time.
